Reference: ChEMBL document CHEMBL1828615, “Synthesis of a series of 3,4-methanoarginines as side-chain conformationally restricted analogues of arginine” (Bioorg Med Chem, 2011)

B1: Nitric oxide synthase, inducible (Mus musculus), P29477 (protein)
chain: MACPWKFLFKVKSYQSDLKEEKDINNNVKKTPCAVLSPTIQDDPKSHQNGSPQLLTGTAQNVPESLDKLHVTSTRPQYVRIKNWGSGEILHDTLHHKATSDFTCKSKSCLGSIMNPKSLTRGPRDKPTPLEELLPHAIEFINQYYGSFKEAKIEEHLARLEAVTKEIETTGTYQLTLDELIFATKMAWRNAPRCIGRIQWSNLQVFDARNCSTAQEMFQHICRHILYATNNGNIRSAITVFPQRSDGKHDFRLWNSQLIRYAGYQMPDGTIRGDAATLEFTQLCIDLGWKPRYGRFDVLPLVLQADGQDPEVFEIPPDLVLEVTMEHPKYEWFQELGLKWYALPAVANMLLEVGGLEFPACPFNGWYMGTEIGVRDFCDTQRYNILEEVGRRMGLETHTLASLWKDRAVTEINVAVLHSFQKQNVTIMDHHTASESFMKHMQNEYRARGGCPADWIWLVPPVSGSITPVFHQEMLNYVLSPFYYYQIEPWKTHIWQNEKLRPRRREIRFRVLVKVVFFASMLMRKVMASRVRATVLFATETGKSEALARDLATLFSYAFNTKVVCMDQYKASTLEEEQLLLVVTSTFGNGDCPSNGQTLKKSLFMLRELNHTFRYAVFGLGSSMYPQFCAFAHDIDQKLSHLGASQLAPTGEGDELSGQEDAFRSWAVQTFRAACETFDVRSKHHIQIPKRFTSNATWEPQQYRLIQSPEPLDLNRALSSIHAKNVFTMRLKSQQNLQSEKSSRTTLLVQLTFEGSRGPSYLPGEHLGIFPGNQTALVQGILERVVDCPTPHQTVCLEVLDESGSYWVKDKRLPPCSLSQALTYFLDITTPPTQLQLHKLARFATDETDRQRLEALCQPSEYNDWKFSNNPTFLEVLEEFPSLHVPAAFLLSQLPILKPRYYSISSSQDHTPSEVHLTVAVVTYRTRDGQGPLHHGVCSTWIRNLKPQDPVPCFVRSVSGFQLPEDPSQPCILIGPGTGIAPFRSFWQQRLHDSQHKGLKGGRMSLVFGCRHPEEDHLYQEEMQEMVRKRVLFQVHTGYSRLPGKPKVYVQDILQKQLANEVLSVLHGEQGHLYICGDVRMARDVATTLKKLVATKLNLSEEQVEDYFFQLKSQKRYHEDIFGAVFSYGAKKGSALEEPKATRL
B2: Nitric oxide synthase 3 (Bos taurus), P29473 (protein)
chain: MGNLKSVGQEPGPPCGLGLGLGLGLCGKQGPASPAPEPSRAPAPATPHAPDHSPAPNSPTLTRPPEGPKFPRVKNWELGSITYDTLCAQSQQDGPCTPRCCLGSLVLPRKLQTRPSPGPPPAEQLLSQARDFINQYYSSIKRSGSQAHEERLQEVEAEVASTGTYHLRESELVFGAKQAWRNAPRCVGRIQWGKLQVFDARDCSSAQEMFTYICNHIKYATNRGNLRSAITVFPQRAPGRGDFRIWNSQLVRYAGYRQQDGSVRGDPANVEITELCIQHGWTPGNGRFDVLPLLLQAPDEAPELFVLPPELVLEVPLEHPTLEWFAALGLRWYALPAVSNMLLEIGGLEFSAAPFSGWYMSTEIGTRNLCDPHRYNILEDVAVCMDLDTRTTSSLWKDKAAVEINLAVLHSFQLAKVTIVDHHAATVSFMKHLDNEQKARGGCPADWAWIVPPISGSLTPVFHQEMVNYILSPAFRYQPDPWKGSATKGAGITRKKTFKEVANAVKISASLMGTLMAKRVKATILYASETGRAQSYAQQLGRLFRKAFDPRVLCMDEYDVVSLEHEALVLVVTSTFGNGDPPENGESFAAALMEMSGPYNSSPRPEQHKSYKIRFNSVSCSDPLVSSWRRKRKESSNTDSAGALGTLRFCVFGLGSRAYPHFCAFARAVDTRLEELGGERLLQLGQGDELCGQEEAFRGWAKAAFQASCETFCVGEEAKAAAQDIFSPKRSWKRQRYRLSTQAEGLQLLPGLIHVHRRKMFQATVLSVENLQSSKSTRATILVRLDTAGQEGLQYQPGDHIGICPPNRPGLVEALLSRVEDPPPPTESVAVEQLEKGSPGGPPPSWVRDPRLPPCTLRQALTFFLDITSPPSPRLLRLLSTLAEEPSEQQELETLSQDPRRYEEWKWFRCPTLLEVLEQFPSVALPAPLLLTQLPLLQPRYYSVSSAPNAHPGEVHLTVAVLAYRTQDGLGPLHYGVCSTWLSQLKTGDPVPCFIRGAPSFRLPPDPYVPCILVGPGTGIAPFRGFWQERLHDIESKGLQPAPMTLVFGCRCSQLDHLYRDEVQDAQERGVFGRVLTAFSREPDSPKTYVQDILRTELAAEVHRVLCLERGHMFVCGDVTMATSVLQTVQRILATEGDMELDEAGDVIGVLRDQQRYHEDIFGLTLRTQEVTSRIRTQSFSLQERHLRGAVPWAFDPPGPDTPGP

Key:
[1] = substrate: N=C(N)NCCC[C@H](N)C(=O)O; experiment: (§1) Activity of mouse iNOS by Michaelis-Menten equation analysis
How it was run: (§2)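 Murine iNOS kinetics used a hemoglobin capture assay at 30 °C, with no CaCl₂ or calmodulin. The mix held varied substrate concentrations, NADPH, 0.125 mg/mL ferrous hemoglobin-A₀ and H₄B in 100 mM HEPES (pH 7.5), and enzyme addition started it. Absorbance at 401 nm tracked NO-mediated hemoglobin oxidation. Km and kcat were obtained by nonlinear Michaelis–Menten regression of activity against substrate concentration.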

[2] = substrate: N=C(N)NC[C@H]1C[C@@H]1[C@H](N)C(=O)O; experiment: as §1; how it was run: as §2
[3] = substrate: N=C(N)NC[C@H]1C[C@H]1[C@H](N)C(=O)O; experiment: as §1; how it was run: as §2
[4] = substrate: N=C(N)NCCC[C@H](N)C(=O)O; experiment: (§3) Ratio of Kcat to Km for mouse iNOS by Michaelis-Menten equation analysis; how it was run: as §2
[5] = substrate: N=C(N)NC[C@H]1C[C@@H]1[C@H](N)C(=O)O; experiment: as §3; how it was run: as §2
[6] = substrate: N=C(N)NC[C@H]1C[C@H]1[C@H](N)C(=O)O; experiment: as §3; how it was run: as §2
[7] = substrate: N=C(N)NCCC[C@H](N)C(=O)O; experiment: (§4) Activity of bovine eNOS by Michaelis-Menten equation analysis; settings: Bos taurus
How it was run: (§5)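 Bovine eNOS run as a hemoglobin capture assay at 30 °C. The mix held varied substrate concentrations, 1.0 mM CaCl₂, 600 unit/mL calmodulin, NADPH, 0.125 mg/mL ferrous hemoglobin-A₀ and H₄B in 100 mM HEPES (pH 7.5). Enzyme addition started the reaction, and NO-driven hemoglobin oxidation was followed at 401 nm. Km and kcat came from a nonlinear Michaelis–Menten fit of activity versus substrate concentration.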

[8] = substrate: N=C(N)NC[C@H]1C[C@@H]1[C@H](N)C(=O)O; experiment: as §4; settings: Bos taurus; how it was run: as §5
[9] = substrate: N=C(N)NC[C@H]1C[C@H]1[C@H](N)C(=O)O; experiment: as §4; settings: Bos taurus; how it was run: as §5
[10] = substrate: N=C(N)NCCC[C@H](N)C(=O)O; experiment: (§6) Ratio of Kcat to Km for bovine eNOS by Michaelis-Menten equation analysis; settings: Bos taurus; how it was run: as §5
[11] = substrate: N=C(N)NC[C@H]1C[C@@H]1[C@H](N)C(=O)O; experiment: as §6; settings: Bos taurus; how it was run: as §5
[12] = substrate: N=C(N)NC[C@H]1C[C@H]1[C@H](N)C(=O)O; experiment: as §6; settings: Bos taurus; how it was run: as §5

Protein | Km [1] | Km [2] | Km [3] | kcat/Km [4] | kcat/Km [5] | kcat/Km [6] | Km [7] | Km [8] | Km [9] | kcat/Km [10] | kcat/Km [11] | kcat/Km [12]
B1 | 9.5 µM | 20 µM | 582 µM | 110000 M⁻¹ s⁻¹ | 99000 M⁻¹ s⁻¹ | 3000 M⁻¹ s⁻¹ | – | – | – | – | – | –
B2 | – | – | – | – | – | – | 1.1 µM | 3.6 µM | 163 µM | 73000 M⁻¹ s⁻¹ | 42000 M⁻¹ s⁻¹ | 920 M⁻¹ s⁻¹
